# Like-named read-outs stand apart in the source and are kept apart here. No end group written: not given here.
# Legend:
# [1] = molecular target: recombinant human survivin (Homo sapiens, UniProt O15392); experiment: Saturation binding assay of peptides to recombinant survivin protein; details: QCM sensorgram, result in words
# In short: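 Quartz crystal microbalance. Recombinant human survivin (40 μg/mL) amide-coupled to the gold electrode of the sensor chip, with the chip soaked in buffer. 8 μL aliquots of test peptide solutions (10–256 μmol L⁻¹ as injected) added sequentially to the cuvette. Frequency change monitored over time. Kd derived by kinetic analysis using a one-binding-site model.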
# [2] = tested on: cleaved caspase‐3 in MIA PaCa‐2 cells; experiment: Western blot of cleaved caspase-3, MIA PaCa-2; format: cell-based, human; details: even at 10 µmol L^−1, 48 h, vs untreated cells, n = 3
# [3] = tested on: survivin in MIA PaCa‐2 cells; experiment: Western blot of survivin protein expression, MIA PaCa-2; format: cell-based, human; details: 40 µmol L^−1, 48 h, P = .366, without statistical significance, n = 3
# [4] = tested on: MCF‐10A cells; experiment: Cell proliferation assay; format: cell-based, human; details: MTT, 1, 10 or 100 µmol L^−1, 48 h
# In short: (§1)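 Cells treated 48 h with test compound at 1, 10 or 100 µmol L⁻¹, or with 1% DMSO solvent alone. Culture media: MIA PaCa-2 in low-glucose DMEM with 10% FBS; MCF-10A in DMEM/F-12 with 5% horse serum, EGF, insulin and hydrocortisone. MTT added for 4 h, then cells lysed in DMSO. OD read at 570 nm (650 nm correction). Viability expressed relative to DMSO-treated cells (100%). Mean ± SD, n = 5–6; Kruskal-Wallis test with Dunn's post hoc test.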
# [5] = tested on: human serum albumin (HSA); experiment: QCM response to human serum albumin-immobilized sensor chip; format: binding; details: QCM sensorgram, result in words
# In short: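 Quartz crystal microbalance run with an HSA-immobilized sensor chip. Test compound added to the cuvette in successive portions, giving overall cuvette concentrations that start at 1 and 10 nmol L⁻¹. Frequency change recorded over time as the binding response.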
# [6] = tested on: survivin in MDA‐MB‐231 cells; experiment: Western blot of survivin protein expression, MDA-MB-231; format: cell-based, human; details: 10 or 40 μmol L^−1, 48 h, vs vehicle control, n = 3
# [7] = tested on: MIA PaCa‐2 cells; experiment: Flow cytometry, annexin V-FITC/PI apoptosis; format: cell-based, human; details: n = 3
# [8] = tested on: MDA‐MB‐231 cells; experiment: Cell proliferation assay; format: cell-based, human; details: MTT, different concentrations, 48 h
# [9] = tested on: MIA PaCa‐2 cells; experiment: Cell proliferation assay; format: cell-based, human; details: MTT, different concentrations, 48 h
# In short: as §1
# [10] = molecular target: T1, recombinant human survivin (human, UniProt O15392); experiment: quartz crystal microbalance
# [11] = molecular target: T1, recombinant human survivin; experiment: quartz crystal microbalance; remark: listed apart in the source
# T1 sequence (O15392 whole entry): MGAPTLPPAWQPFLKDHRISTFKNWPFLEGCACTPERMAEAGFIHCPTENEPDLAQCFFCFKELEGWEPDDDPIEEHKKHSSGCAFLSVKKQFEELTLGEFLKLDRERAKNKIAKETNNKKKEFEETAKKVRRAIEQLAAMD
# Chain of recombinant human survivin (Homo sapiens, UniProt O15392) (O15392 whole entry): as above
molecule,measurement,setting,value
CSCC[C@H](NC(=O)[C@H](CC(C)C)NC(=O)[C@H](CCCCN)NC(=O)[C@H](CCC(N)=O)NC(=O)[C@H](CC(=O)O)NC(=O)CCCCCNC(=O)[C@@H](CCCNC(=N)N)NC(=O)[C@@H](CCCNC(=N)N)NC(=O)[C@@H](CCCNC(=N)N)NC(=O)[C@@H](CCCNC(=N)N)NC(=O)[C@@H](CCCNC(=N)N)NC(=O)[C@@H](CCCNC(=N)N)NC(=O)[C@@H](CCCNC(=N)N)NC(=O)[C@@H](CCCNC(=N)N)NC(=O)[C@@H](CCCNC(=N)N)NC(C)=O)C(=O)N[C@@H](CCC(=O)O)C(=O)N[C@@H](Cc1ccccc1)C(N)=O [r9‐INC16‐22],QCM response to survivin-immobilized sensor chip,[1],strongly responded to survivin in a dose‐dependent manner
same,expression of cleaved caspase‐3 in MIA PaCa‐2 cells,[2],significantly increased
same,protein expression level of survivin in MIA PaCa‐2 cells,[3],apparently reduced the protein level
same,antiproliferative effect on MCF‐10A cells (in words),[4],No marked antiproliferative effect
same,QCM response to HSA-immobilized sensor chip,[5],no significant response
same,protein expression level of survivin in MDA‐MB‐231 cells,[6],Neither the treatment with r9‐INC16‐22 at a concentration of 10 μmol L^−1 nor at 40 μmol L^−1 showed any significant decrease
same,early apoptosis rate,"[7]; MIA PaCa‐2, 10 μmol L^−1, 24 h",52.4%
same,late apoptosis and necrosis rate,"[7]; MIA PaCa‐2, 10 μmol L^−1, 24 h",29.4%
same,early apoptosis rate,"[7]; MIA PaCa‐2, 50 μmol L^−1, 24 h",49.6%
same,late apoptosis and necrosis rate,"[7]; MIA PaCa‐2, 50 μmol L^−1, 24 h",44.2%
Ac-rrrrrrrrr-ahx-QLDMFKE-NH2 [r9‐scINC16‐22],antiproliferative effect on MDA‐MB‐231 cells (in words),[8],no significant antiproliferative effect
same,QCM response to survivin-immobilized sensor chip,[1],negligible response
same,antiproliferative effect on MIA PaCa‐2 cells (in words),[9],no significant antiproliferative effect
CDQKLMEF-NH2 [INC_(15-22)],Kd,[10],248 nM
EEAERMFTR-NH2 [INC_(39-47)],Kd,[11],135 nM
QLDMFKE-NH2 [scINC_(16-22)],Kd,[10],> 300 nM
GPIHLLEL-NH2 [INC_(7-14)],Kd,[11],214 nM
DNKDLVWL-NH2 [INC_(27-34)],Kd,[11],255 nM
DQKLMEF (HELM PEPTIDE1{[O=C1OC2(c3ccc(O)cc3Oc3cc(O)ccc32)c2ccc(NC(=S)[*:2])cc21].[O=C(CCCCCN[*:1])[*:2]].D.Q.K.L.M.E.F.[am]}$$$$V2.0; SMILES CSCC[C@H](NC(=O)[C@H](CC(C)C)NC(=O)[C@H](CCCCN)NC(=O)[C@H](CCC(N)=O)NC(=O)[C@H](CC(=O)O)NC(=O)CCCCCNC(=S)Nc1ccc2c(c1)C(=O)OC21c2ccc(O)cc2Oc2cc(O)ccc21)C(=O)N[C@@H](CCC(=O)O)C(=O)N[C@@H](Cc1ccccc1)C(N)=O) [FITC-INC_(16-22)],Kd,[10],66 nM
DQKLMEF-NH2 [INC_(16-22)],Kd,[11],91.4 nM
DQKLMEFLCNMDNKDLVWL-NH2 [INC_(16-34)],Kd,[10],160 nM
LCNMDNKD-NH2 [INC_(23-30)],Kd,[11],117 nM
LVWLEEIQ-NH2 [INC_(31-38)],Kd,[11],108 nM

# Source: paper PMC7156834 (Cancer Science, 2020)
